A short description of data set [1]: Caco-2 permeability assay. The class given is in vitro ADME, human. The conditions noted are these: human; for efflux ratio: Caco-2; for Papp: Mean ± RSD, n = 2.
The subject of data set [2] is GPX4. The data set can be described thus: qRT-PCR of GPX4 mRNA. The settings on record: MGC-803 and MKN-45 cells, 24 h. It counts as cell-based, human.
The nature of data set [3]: Metabolic stability in rat liver microsomes. It counts as in vitro ADME.
Data set [4] relates to GES1. Put plainly: Cell proliferation by SRB assay, gastric epithelial cell line. The conditions noted are these: 72 h. It counts as cell-based, human. In short, it runs like this:
(§1)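 SRB assay after 72 h exposure. OD read at compound addition (ODstart) is subtracted: relative growth = (ODtreated − ODstart)/(ODcontrol − ODstart); inhibitory rate (%) = (ODcontrol − ODtreated)/(ODcontrol − ODstart) × 100. GI50 obtained per cell line. Mean ± SD (n = 3), three independent experiments, biological duplicates.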

Data set [5] is described as follows: Metabolic stability in dog liver microsomes. It counts as in vitro ADME.
The subject of data set [6] is MGC-803 cells. The data set can be described thus: Cell cycle, PI staining and flow cytometry. The settings on record: MGC-803, 48 h. The class given is cell-based, human. The method in brief:
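MGC-803 cells exposed to test compound for 48 h, stained with PI and analysed by flow cytometry with quantification. Mean ± SD (n = 3) from three independent experiments with biological duplicates.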

Data set [7] deals with GPX4. Put plainly: GPX4 expression in PDX tumor tissues by IHC. It counts as in vivo, NOD-SCID mice. The settings on record: sensitive PDX models PDX-01, PDX-02 and PDX-03, end of treatment.
Data set [8] relates to MGC-803 and MKN-45 cells. The data set can be described thus: Lipid peroxidation using C11-BODIPY581/591. The conditions noted are these: 6 h. The class given is cell-based, human. The method in brief: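 After 6 h exposure in 6-well plates, cells are collected and resuspended in PBS with 2 μmol/L C11-BODIPY581/591 for 30 min at 37 °C, then read by flow cytometry. For MGC-803: three independent experiments with biological duplicates, one-way ANOVA.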

Data set [9] has as its system gastric cancer cell lines MGC-803, HGC-27, SGC-7901, MKN-45, AGS and BGC-823. The data set can be described thus: Cell proliferation by sulforhodamine B. It counts as cell-based, human. The conditions noted are these: 72 h. The method in brief:
as §1

Data set [10] can be described thus: Metabolic stability in monkey liver microsomes. The class given is in vitro ADME.
Data set [11] in a line: Metabolic stability in human liver microsomes. The class given is in vitro ADME.
In data set [12] the test system is MGC-803 and MKN-45 cells. The data set can be described thus: Intracellular ferrous iron. The settings on record: 24 h. It counts as cell-based, human. The method in brief: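 Cells in 60-mm dishes exposed to test compound for 24 h, alone or with 3-MA. Cells are then collected and homogenised in iron assay buffer, and ferrous iron is measured with a commercial iron assay kit per the maker's protocol. Mean ± SD (n = 3), three independent experiments, biological duplicates.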

Data set [13] in a line: Metabolic stability in mouse liver microsomes. The class given is in vitro ADME.
Data set [14] concerns SLC7A11. Put plainly: qRT-PCR of SLC7A11 mRNA. The class given is cell-based, human. The conditions noted are these: MGC-803 and MKN-45 cells, 24 h.
The test system of data set [15] is Caco-2 monolayer. The data set can be described thus: Caco-2 permeability assay. The class given is in vitro ADME, human. The settings on record: from A to B.
Data set [16] has as its system MGC-803 cells. The data set can be described thus: Intracellular ROS, DCFH-DA staining, flow cytometry. It counts as cell-based, human. The settings on record: 24 h. In short, it runs like this: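 MGC-803 cells exposed to test compound with or without N-acetylcysteine for 24 h, stained with DCFH-DA and analysed by flow cytometry. Groups compared by two-way ANOVA.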

For data set [17], the system named is MGC-803 xenograft. Put plainly: Gastric cancer cell line-derived xenograft. It counts as in vivo, nude mice. The conditions noted are these: for pathologic examination of heart, liver, spleen, lung and kidney: compared with the saline group, end of treatment. In short, it runs like this:
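Male nude mice (6–8 weeks) get MGC-803 cells subcutaneously in the right flank. Body weight recorded every two days. After final dose, liver, kidney, lung, heart and spleen taken for histopathology.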

A short description of data set [18]: Pharmacokinetic parameters in rats. The class given is in vivo. The conditions noted are these: male, SD, rat, plasma, iv, 20 mg/kg. The method in brief:
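Study run by a contract laboratory in male SD rats, n = 3. Parameters taken from mean plasma concentration–time curves.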

The mark [19] stands for this setting: Caco-2, Papp (A‒B), direction A‒B.
Setting [20] is: Caco-2, Papp (B‒A), direction B‒A.

The structures appear in SMILES notation.

As to `C[C@H]1O[C@@H](O[C@H]2[C@@H](O)C[C@H](O[C@H]3[C@@H](O)C[C@H](O[C@H]4CC[C@@]5(C)[C@H](CC[C@@H]6[C@@H]5C[C@@H](O)[C@]5(C)[C@@H](C7=CC(=O)OC7)CC[C@]65O)C4)O[C@@H]3C)O[C@@H]2C)C[C@H](O)[C@@H]1O` [Digoxin], the efflux ratio in [1] is 197. Moreover, the Papp was 0.13 ± 0.02 ×10⁻⁶ cm/s in data set [1] (setting [19]) and 24.7 ± 0.1 ×10⁻⁶ cm/s in data set [1] (setting [20]).

In the case of `C=C1C(=O)[C@@]23C(C(=O)C[C@@H]1[C@H]2OC(=O)[C@@H](N)C(C)C)[C@]12CCCC(C)(C)C1C[C@H]3OC2=O` (stereo partly drawn) [a2, (6R,6aR,9S,11bS,14R)-4,4-Dimethyl-8-methylene-7,11,12-trioxododecahydro-1H-6,11b-(epoxymethano)-6a,9-methanocyclohepta[a]naphthalen-14-yl valinate], the “mRNA level of GPX4” value in [2] is “dose-dependently reduced”. In data set [3], this molecule gave a half-life at 1 μmol/L of 31.2 min and a microsomal CLint at 1 μmol/L of 111 µL/min/mg. The “GI50 in GES1 relative to gastric cancer cells” value in data set [4] is listed as “at least five-fold higher”. Besides, in data set [5], the half-life at 1 μmol/L amounted to 32.2 min and the intrinsic clearance (microsomal CLint) at 1 μmol/L was 108 µL/min/mg. Besides, the “cell population in the G2/M phase” value in data set [6] is “significantly increased”. Further, in data set [7], the “expression of GPX4 in tumor tissues” value is recorded as “decreased expression of GPX4”. Also, the “lipid ROS production” value in data set [8] is reported as “dose-dependently elevated”. Moreover, the GI50 in data set [9] (Homo sapiens) was 0.88 to 3.33 µM. In data set [10], this molecule returned a half-life at 1 μmol/L of 23.5 min and a microsomal CLint at 1 μmol/L of 148 µL/min/mg. Moreover, in data set [11], the half-life at 1 μmol/L was determined as 34.9 min and the microsomal CLint at 1 μmol/L is 99.4 µL/min/mg. Also, the ferrous iron accumulation entry in data set [12] is recorded as “significantly increased”. For the same molecule, in data set [13], the half-life at 1 μmol/L amounted to 23.7 min and the microsomal CLint at 1 μmol/L amounted to 146 µL/min/mg. For the same molecule, the “mRNA level of SLC7A11” value in [14] is “increased”. In addition, the efflux ratio in data set [1] was determined as 0.2. The molecule also returned a Papp in data set [1] (setting [19]) of 16.1 ± 1.01 ×10⁻⁶ cm/s. This molecule also returned a Papp in [1] (setting [20]) of 3.3 ± 0.3 ×10⁻⁶ cm/s. Also, the “permeability class against the Caco-2 monolayer” value in data set [15] is on record as “moderately permeable compound”. Besides, the “level of ROS” value in data set [16] is listed as “markedly elevated”. For the same molecule, the tumor growth result in [17] (5, 10, 20 mg/kg once a day for 21 days, tail vein injection) was “dose- and time-dependently inhibited tumor growth”. For the same molecule, the “anti-tumor efficacy compared with 5-FU (15 mg/kg)” value in data set [17] (a2 at 10 or 20 mg/kg, once a day for 21 days) was “more potent than that of the positive control drug 5-FU”. Also, the “pathologic examination of heart, liver, spleen, lung and kidney” value in data set [17] is “no observed adverse effects”. Moreover, the “effect on mouse body weight” value in data set [17] (once a day for 21 days, compared to 5-FU) is “fewer effect”. Moreover, in [18], the AUC(0-inf) was determined as 14800 ± 1330 ng·h/mL, the exposure AUC(0-t) stood at 14800 ± 1320 ng·h/mL, the Cmax turned out to be 18300 ± 1420 ng/mL and the mean residence time (MRT last) was 92.4 ± 7.8 min. In data set [18], this molecule showed a Vd of 7.73 ± 1.46 L/kg and a half-life of 236 ± 28.8 min.

`CC(C)NCC(O)COc1cccc2ccccc12` (centres unmarked) [Propranolol]: the efflux ratio in data set [1] was determined as 0.7. The apparent permeability (Papp) in [1] (setting [19]) was determined as 28.3 ± 0.43 ×10⁻⁶ cm/s; in data set [1] (setting [20]) it was 18.5 ± 0.3 ×10⁻⁶ cm/s.

For `O=c1[nH]cc(F)c(=O)[nH]1` [Compound 5-FU, 5-fluorouracil, reference compound], the “pathologic examination of heart, liver, spleen, lung and kidney” value in [17] is on record as “no observed adverse effects”.

With `CC(C)Oc1ccc(C(=O)Cn2ccnc2)cc1-n1c(CN2CCN(C(=O)COc3ccc(Cl)cc3)CC2)nc2ccccc2c1=O` [IKE, imidazole ketone erastin, reference compound], the “effect on cell growth, compound alone” value in data set [9] (MGC-803 and MKN-45 cells, SRB) is given as “no effect”.

For the origin of these results see publication PMC8245858 (Acta Pharmaceutica Sinica. B, 2021).
